Screening data from PubChem BioAssay.
TIM10 inh: TIM10 yeast growth inhibition. AID 463195. inhibition, % at 10 µM. hit rate 1.4% among 330,000. S. cerevisiae TIM10 strain growth, BacTiter-Glo luminescence, 24 h;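 active = inhibition of 40% or more at the single tested concentration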;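 also: wild-type TIM10 isogenic control strain grown at permissive 25 °C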
tim10-1 inh: inhibits growth of tim10-1 mutant yeast; S. cerevisiae tim10-1 ts strain growth, BacTiter-Glo, 24 h; inhibition, % at 20 µM; hit rate 2.2% among 330,000; AID 463190;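 active = inhibition of at least 40%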;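 also: mutant grown at 25 °C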
XBP1 UPR activ: activators of adaptive arm of unfolded protein response (XBP1) | activation, % at 20 µM | CHO-XBP1 luciferase reporter, IRE1-XBP1 UPR activation, luminescence; percent of tunicamycin response, DMSO as zero | hit rate 0.33% among 330,000;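 active = versus positive control, 20 µM dose yields 30% or more activation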
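Signal: luciferase luminescence; Assay system: CHO-XBP1 luciferase reporter cells; Amount: one thousand reporter cells per well; Dosing: 20 µM single concentration, DMSO 1%; Benchmarks: high control tunicamycin 10 µg/mL final, low control DMSO vehicle only; Schedule: 6 h compound exposure at 37 °C, 5% CO2; Evaluation: percent activation relative to tunicamycin reference.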
tim23-1 inh: inhibits growth of tim23-1 mutant yeast; S. cerevisiae tim23-1 growth, BacTiter-Glo luminescence, 24 h; inhibition, % at 20 µM; hit rate 1.3% among 330,000; AID 463212;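 active = growth inhibition of the mutant yeast at or above 50%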;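 also: temperature-sensitive mutant grown at 25 °C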
UPR CHOP act: activators of apoptotic arm of unfolded protein response (CHOP); CHO-CHOP luciferase reporter, UPR activation, luminescence; percent of tunicamycin response over DMSO baseline; activation, % at 10 µM; hit rate 0.34% among 330,000; AID 449763;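 active = at 10 µM dose, activation of 40% or more, normalized to positive control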
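assay system = CHO CHOP reporter cells | amount = 500 CHO-CHOP cells per well | buffer or medium = F12 with 10% FBS | incubation = 16-18 h cell attachment, then 6 h compound exposure, 37 °C | detection = luminescence read with Steady-Glo | read-out = percent activation relative to tunicamycin control | controls = tunicamycin high control, DMSO low control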
tim23-1 conf: confirmation of tim23-1 mutant yeast growth inhibitors. inhibition, % at 20 µM. hit rate 83% among 4,400. S. cerevisiae tim23-1 growth, BacTiter-Glo luminescence, 24 h. shares compounds with tim23-1 inh;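 active = inhibition above about 39% in either of two replicate wells at 20 µM, limit read from the data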;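 also: temperature-sensitive tim23-1 mutant grown at 25 °C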
A number is an active result; . = inactive; / = no result shown; ! = not active in a repeat. In the library only some 3.9% were active in any assay of this set; here they are far more common.

SMILES	TIM10 inh	tim10-1 inh	XBP1 UPR activ	tim23-1 inh	UPR CHOP act	tim23-1 conf
CCN=c1scc(-c2ccc(F)cc2)n1/N=C/c1ccccn1	.	.	.	58	.	70
COc1cc(OC)cc(C(=O)NCC2CCCN(Cc3ccc(SC)cc3)C2)c1 (centres undefined)	.	.	.	.	.	/
Cc1ccc(Cl)c(NC(=O)COC(=O)c2nn(C)c(=O)c3ccccc23)c1Cl	.	.	.	.	.	/
COc1ccc(Nc2nc3ccccc3s2)cc1	.	.	.	.	.	/
c1ccc2c(-c3ccc(OCCN4CCCCC4)cc3)c(-c3ccsc3)sc2c1	.	.	.	63	.	65
O=C(NCC1COc2ccccc2O1)c1ccc(NC(=O)c2ccco2)cc1 (centres undefined)	.	.	.	58	.	53
CCC(NC(=O)COc1cc2c(c3oc(=O)c(C)c(C)c13)CCC(C)(C)O2)C(=O)O (centres undefined)	.	.	.	.	.	/
COCCNC(=O)c1c(N)n(/N=C/c2ccc(F)cc2)c2nc3ccccc3nc12	.	.	.	.	.	/
Cc1cccc(CN2CCc3c([nH]c4ccccc34)C2)c1	.	.	.	.	.	/
CCCc1nnc(NC(=O)CCC(=O)N2CCC(C)CC2)s1	.	.	.	.	.	/
CN(C)S(=O)(=O)c1ccc(C(=O)Nc2ccc3nc(N4CCOCC4)sc3c2)cc1	.	.	.	.	.	/
O=C(c1cccc(S(=O)(=O)Nc2ccc(F)cc2)c1)N1CCC1	.	.	.	.	.	/
COC(=O)c1c(NC(=O)Cc2ccc(OC)c(S(=O)(=O)N3CCOCC3)c2)sc(C)c1C	.	.	.	.	.	/
CC(=O)NC(c1ccc(C)cc1)c1cc(Cl)c2cccnc2c1O (centres undefined)	.	.	.	62	.	68
Cc1ccc(C)c(NC(=O)c2ccc3c(=O)n4c(nc3c2)CCC4)c1	.	.	.	.	.	/
CC1(C)c2[nH]c3ccccc3c2C[C@H]2C(=O)N(Cc3cccc(F)c3)C(=O)N21	.	.	.	.	.	/
Cc1cc2ccccn2c1C(=O)c1cc([N+](=O)[O-])cc([N+](=O)[O-])c1	.	.	.	56	.	67
COc1ccc(/C=C/C(=O)Nc2ccc3c(c2)CCC3)cc1OC	.	.	.	54	.	55
Cc1ccc(NC(=O)CSCC(=O)NNC(=O)c2ccoc2C)cc1	.	.	.	.	.	/
Oc1ccccc1/C=N/n1c(-c2ccccc2)n[nH]c1=S	.	.	.	51	.	.
Cn1c(CCn2ccccc2=O)nc2cc(NC(=O)COc3ccccc3)ccc21	.	.	.	.	.	/
Nc1ccc(/C=C/C(=O)c2cccs2)cc1	.	.	.	56	.	80
COc1ccc(Cn2c(C(C)C)nc3sc4ccccc4c(=O)c3c2=O)cc1	.	.	.	62	.	55
CCOc1ccccc1N1CCN(C(=S)NCc2ccc(Cl)cc2)CC1	.	.	.	55	.	46
COc1ccccc1[C@H]1C(c2cccc(Cl)c2)=NN(c2ccccc2)[C@@H]1CO	.	.	.	56	.	40
SMILES	TIM10 inh	tim10-1 inh	XBP1 UPR activ	tim23-1 inh	UPR CHOP act	tim23-1 conf
C=CCN(CC=C)C(=S)NC(=O)c1ccc(OC)cc1	.	.	.	.	.	/
CCCn1c(N)c(N(CCOC)C(=O)CCC2CCCCC2)c(=O)[nH]c1=O	.	.	.	.	.	/
CCSc1ccc([C@@H]2[C@H]3C(=O)N(CC)C(=O)[C@H]3[C@]3(C(=O)OC)CCCCN23)cc1	.	.	.	81	.	45
C/C(=C\c1ccc2c(c1)OCO2)C1Nc2cccc3cccc(c23)N1	.	.	.	52	.	47
CN1C(=O)C(=O)N(CC(=O)Nc2ccccc2OC(F)F)C1=O	.	.	.	.	.	/
O=c1oc(-c2ccccc2[N+](=O)[O-])nc2ccccc12	.	.	.	55	.	51
CN(C)c1ccc(/C=N/NC(=O)c2ccc3c(c2)OCCO3)cc1	.	.	.	58	.	.
Cc1cccc(C2=NN(c3ccccc3)[C@H](CO)[C@H]2c2ccc(Cl)cc2)c1	.	.	.	51	.	.
COc1ccccc1C(=O)Oc1ccc2ccc(=O)oc2c1	.	.	.	69	.	52
O=C(c1ccco1)N(CC1CCCO1)c1nc(-c2ccccc2)cs1 (centres undefined)	.	.	.	.	.	/
COc1ccc(C2NC(=O)NC(C)=C2[N+](=O)[O-])cc1 (centres undefined)	.	.	.	.	.	/
COc1ccc(C(=O)Nc2ccc(Nc3ccccc3)cc2)cc1[N+](=O)[O-]	.	.	.	52	.	.
N#CCCN(C(=O)COC(=O)CCc1c[nH]c2ccccc12)c1ccc(F)cc1	.	.	.	.	.	/
O=C(Cc1ccc(F)cc1)Nc1nccs1	.	.	.	.	.	/
Cc1ccc(-c2ccc(/C=C3\C(=O)ON=C3c3ccccc3)o2)c([N+](=O)[O-])c1	.	.	.	70	.	67
O=c1c2c(n3cnnc3n1C1CCCCC1)-c1ccccc1CC21CCCCC1	.	.	.	54	.	.
Oc1c(Br)cc(Br)cc1CNc1cccc2cccnc12	.	.	.	57	.	62
COc1ccc(CNS(=O)(=O)c2ccc(S(=O)(=O)NC3CC3)cc2)cc1	.	.	.	.	.	/
CCN(CC)c1ccc(/C=N/NC(=O)OC)c(O)c1	.	.	.	59	.	.
CCN(CC)c1ccc(NC(=O)c2ccccc2Br)cc1S(=O)(=O)Nc1ccccc1OC	.	.	.	50	.	86
C#CCOCCOCCOCCNc1nc(N2CCN(C(=O)[C@H](CCCCN)n3cc([C@@H](N)CO)nn3)CC2)nc(N2CCN(C(=O)[C@H](Cc3cc4ccccc4[nH]3)n3cc([C@@H](N)CO)nn3)CC2)n1	.	.	.	.	.	/
Cc1ccccc1NS(=O)(=O)c1ccc2c(c1)oc(=O)n2C	.	.	.	.	.	/
O=C(CSc1cccc[n+]1[O-])CSc1cccc[n+]1[O-]	.	.	.	71	.	61
COC(=O)[C@]1(C)CCC[C@@]2(C)C3CC[C@@]4(C)C[C@]3(CCC21)CC4=NO (some centres undefined)	.	.	.	52	.	46
COc1ccc(NC(=O)c2cc(-c3ccccc3Cl)on2)cc1	.	.	.	.	.	/
SMILES	TIM10 inh	tim10-1 inh	XBP1 UPR activ	tim23-1 inh	UPR CHOP act	tim23-1 conf
O=c1c2ccccc2nc(-c2ccco2)n1Cc1ccccc1	.	.	.	.	.	/
COc1cccc(N2C(=O)c3ccncc3C2=O)c1	.	.	.	.	.	/
O=C1/C(=C/c2ccc(Br)cc2)Oc2cc(O)ccc21	.	.	.	56	.	51
Cn1nnnc1Sc1ncnc2scc(-c3ccc(C(F)(F)F)cc3)c12	.	.	.	56	.	.
O=C(Oc1ccc(Br)cc1C(=S)N1CCCC1)c1ccccc1F	.	.	.	.	.	/
CC(CCC(C)C(C)(C)C)[C@@H]1CC[C@H]2C3C[C@H](OS(O)(=S)=S)[C@H]4C[C@H](OS(O)(=S)=S)[C@@H](OS(O)(=S)=S)C[C@]4(C)[C@H]3CC[C@]12C (some centres undefined) (tested in a mixture with another compound)	.	.	.	56!	.	.
